Data as given in ChEMBL document CHEMBL4002604, “Evaluation of biological properties of 3,3',4,4'-benzophenonetetracarboxylic dianhydride derivatives and their ability to inhibit hexokinase activity” (2017).

Experiments:
[1] = tested on: P19; assay: Cytotoxicity against undifferentiated mouse P19 cells assessed as metabolic activity at 1 to 100 uM after 48 hrs by resazurin assay relative to control; assay type: functional
Method in brief: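 Metabolic activity by resazurin reduction in undifferentiated (P19SCs) or differentiated (P19dCs) P19 cells. Exposure to 1, 10 or 100 µM for 24, 48 or 72 h. Read-out relative to untreated control. Significance vs control at p<0.05.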

[2] = tested on: P19; assay: Cytotoxicity against differentiated mouse P19 cells assessed as mitochondrial superoxide anion level at 100 uM after 24 hrs by MitoSox dye based fluorescence assay relative to control; assay type: functional
Method in brief: (§1)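 Undifferentiated (P19SCs) or differentiated (P19dCs) P19 cells incubated 24 or 72 h with 1 or 100 µM. Mitochondrial membrane potential and mitochondrial superoxide levels measured and expressed relative to untreated control. Means ± SD from 4 independent measurements, at least 4 repeats each. Significance at p<0.05.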

[3] = target: T1, Hexokinase-2 (Homo sapiens) (UniProt P52789); assay: Inhibition of recombinant human HK2 using [U-14C]-labeled glucose as substrate in presence of ATP and NADP by G6PD enzyme coupled spectrophotometric assay; conditions: in the assay text read “glucose” for “[U-14C]-labeled glucose”
T1 sequence (whole entry): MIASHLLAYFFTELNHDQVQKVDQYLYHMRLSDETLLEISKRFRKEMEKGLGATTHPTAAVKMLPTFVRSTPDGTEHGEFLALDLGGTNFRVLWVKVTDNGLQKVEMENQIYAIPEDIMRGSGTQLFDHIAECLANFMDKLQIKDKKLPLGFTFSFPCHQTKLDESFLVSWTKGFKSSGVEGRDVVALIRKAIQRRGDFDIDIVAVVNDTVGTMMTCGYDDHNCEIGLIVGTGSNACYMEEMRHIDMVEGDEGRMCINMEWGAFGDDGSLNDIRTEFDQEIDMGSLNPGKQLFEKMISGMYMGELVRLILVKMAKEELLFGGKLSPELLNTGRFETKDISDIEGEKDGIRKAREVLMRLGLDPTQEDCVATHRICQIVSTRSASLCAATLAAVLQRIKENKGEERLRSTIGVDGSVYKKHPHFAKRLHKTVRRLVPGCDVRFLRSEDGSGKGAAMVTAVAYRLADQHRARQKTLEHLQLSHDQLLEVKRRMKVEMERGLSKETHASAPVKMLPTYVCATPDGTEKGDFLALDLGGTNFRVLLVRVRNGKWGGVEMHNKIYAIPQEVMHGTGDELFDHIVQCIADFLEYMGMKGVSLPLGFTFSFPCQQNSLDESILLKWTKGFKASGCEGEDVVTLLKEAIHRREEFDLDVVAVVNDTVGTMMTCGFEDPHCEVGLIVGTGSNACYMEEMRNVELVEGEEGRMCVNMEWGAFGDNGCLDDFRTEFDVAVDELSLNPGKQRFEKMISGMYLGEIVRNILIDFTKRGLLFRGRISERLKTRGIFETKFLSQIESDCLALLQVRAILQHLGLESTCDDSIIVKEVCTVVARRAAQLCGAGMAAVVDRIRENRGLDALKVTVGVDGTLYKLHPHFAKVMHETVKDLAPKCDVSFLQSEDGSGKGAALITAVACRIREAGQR
Method in brief: (§2)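 Coupled hexokinase assay at 340 nm following G6P-dependent NADP→NADPH conversion. Enzyme source is freshly prepared, centrifuged undifferentiated P19 lysate supernatant or recombinant human HKII. Buffer: 100 mM Tris-HCl pH 8.0, 0.5 mM EDTA, 10 mM MgCl2, 2 mM glucose, 0.1 mM NADP, 0.1 U/ml G6PD. Preincubated 10 min at 37°C; reaction started with 10 mM ATP. Means ± SD, 4 experiments, at least 4 repeats each.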

[4] = tested on: P19; assay: Cytotoxicity against differentiated mouse P19 cells assessed as mitochondrial superoxide anion level at 1 uM after 72 hrs by MitoSox dye based fluorescence assay relative to control; assay type: functional; method in brief: as §1
[5] = tested on: P19; assay: Cytotoxicity against differentiated mouse P19 cells assessed as cell mass at 1 to 100 uM after 48 hrs by SRB assay relative to control; assay type: functional
Method in brief: (§3)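 Cell mass by SRB assay in P19 cells (CRL-1825), either undifferentiated (P19SCs) or differentiated (P19dCs). Cells exposed to 1, 10 or 100 µM for 24, 48 or 72 h. Values expressed relative to untreated control. Means ± SD from at least 4 independent measurements, 6 repeats each. Significance vs control at p<0.05.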

[6] = tested on: P19; assay: Cytotoxicity against differentiated mouse P19 cells assessed as mitochondrial membrane potential at 1 uM after 72 hrs by TMRF dye based fluorescence assay relative to control; assay type: functional; method in brief: as §1
[7] = tested on: P19; assay: Cytotoxicity against undifferentiated mouse P19 cells assessed as cell mass at 1 to 100 uM after 72 hrs by SRB assay relative to control; assay type: functional; method in brief: as §3
[8] = target: T2, Hexokinase-2 (Mus musculus) (UniProt O08528); assay: Inhibition of HK2 isolated from mouse undifferentiated P19 cell lysates using [U-14C]-labeled glucose as substrate in presence of ATP and NADP by G6PD enzyme coupled spectrophotometric assay; conditions: in the assay text read “glucose” for “[U-14C]-labeled glucose”; method in brief: as §2
T2 sequence (whole entry): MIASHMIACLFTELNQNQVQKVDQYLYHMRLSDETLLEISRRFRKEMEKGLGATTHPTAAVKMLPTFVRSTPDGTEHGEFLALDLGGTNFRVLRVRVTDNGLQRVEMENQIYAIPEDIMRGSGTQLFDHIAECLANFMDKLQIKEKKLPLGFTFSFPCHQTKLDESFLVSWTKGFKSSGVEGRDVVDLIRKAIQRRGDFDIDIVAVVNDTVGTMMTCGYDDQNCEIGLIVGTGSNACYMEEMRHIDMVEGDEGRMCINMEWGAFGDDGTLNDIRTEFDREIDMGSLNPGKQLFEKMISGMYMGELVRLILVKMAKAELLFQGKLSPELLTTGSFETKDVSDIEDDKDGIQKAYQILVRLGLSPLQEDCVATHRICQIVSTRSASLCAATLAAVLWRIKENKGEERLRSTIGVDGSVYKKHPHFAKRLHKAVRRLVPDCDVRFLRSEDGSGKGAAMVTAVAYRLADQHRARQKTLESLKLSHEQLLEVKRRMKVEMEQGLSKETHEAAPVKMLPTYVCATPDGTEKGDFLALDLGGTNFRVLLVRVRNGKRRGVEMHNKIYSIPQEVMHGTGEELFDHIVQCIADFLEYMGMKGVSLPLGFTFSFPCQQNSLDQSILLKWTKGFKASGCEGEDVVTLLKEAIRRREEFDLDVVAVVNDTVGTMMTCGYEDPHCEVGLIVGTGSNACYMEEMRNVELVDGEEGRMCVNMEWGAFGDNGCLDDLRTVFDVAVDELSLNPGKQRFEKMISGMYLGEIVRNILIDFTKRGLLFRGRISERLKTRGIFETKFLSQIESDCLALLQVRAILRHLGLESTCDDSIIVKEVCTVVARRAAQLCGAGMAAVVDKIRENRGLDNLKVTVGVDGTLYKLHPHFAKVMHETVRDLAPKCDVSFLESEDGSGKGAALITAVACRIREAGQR

[9] = tested on: P19; assay: Cytotoxicity against undifferentiated mouse P19 cells assessed as cell mass at 1 to 100 uM after 24 hrs by SRB assay relative to control; assay type: functional; method in brief: as §3

inhibition [3]: Dose-dependent effect
inhibition [8]: Dose-dependent effect
SMILES: O=C(c1ccc2c(c1)C(=O)N(c1cccc(O)c1)C2=O)c1ccc2c(c1)C(=O)N(c1cccc(O)c1)C2=O
Activity [1]: 76.5%
Activity [2]: 117.4%
Activity [4]: 105.3%
Activity [5]: 102.2%
Activity [6]: 87.8%
Activity [7]: 58.9%
Activity [9]: 103.3%
